Activity calls are given as the source filed them.
Assays:
Type in all cases: functional, organism-based
[1] = test system: Cryptococcus neoformans; assay: Antifungal activity against Cryptococcus neoformans at 1 mM by almar blue dye reduction assay
Procedure, shortened: (§1)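 Single-point primary screen at 1 mM using Alamar Blue dye reduction as the growth read-out.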

[2] = test system: Pseudomonas aeruginosa; assay: Antibacterial activity against Pseudomonas aeruginosa at 1 mM by almar blue dye reduction assay; procedure, shortened: as §1
[3] = test system: Bacillus anthracis; assay: Antibacterial activity against Bacillus anthracis at 1mM by almar blue dye reduction assay
[4] = test system: Saccharomyces cerevisiae; assay: Antifungal activity against Saccharomyces cerevisiae at 1 mM by almar blue dye reduction assay; procedure, shortened: as §1
[5] = test system: Bacillus cereus; assay: Antibacterial activity against Bacillus cereus at 1 mM by almar blue dye reduction assay; procedure, shortened: as §1
[6] = test system: Candida albicans; assay: Antifungal activity against Candida albicans at 1 mM by almar blue dye reduction assay; procedure, shortened: as §1
[7] = test system: Staphylococcus aureus; assay: Antibacterial activity against Staphylococcus aureus at 1 mM by almar blue dye reduction assay; procedure, shortened: as §1
[8] = test system: Bacillus subtilis; assay: Antibacterial activity against Bacillus subtilis at 1 mM by almar blue dye reduction assay; procedure, shortened: as §1
[9] = test system: Escherichia coli; assay: Antibacterial activity against Escherichia coli at 1 mM by almar blue dye reduction assay; procedure, shortened: as §1

Measured: Activity

C[C@H](C[C@@H]1CC[C@H]([C@@H](C)C(=O)N(C)Cc2ccccc2)O1)n1cc(C#Cc2ccc(-c3ccccc3)cc2)nn1
inactive: all assays above

CC(C)CC#Cc1cn([C@H](C)C[C@@H]2CC[C@H]([C@@H](C)C(=O)N3CCCC3)O2)nn1
inactive: all assays above

Cc1cccc(NC(=O)NCC#Cc2cn([C@H](C)CC3CCC([C@@H](C)C(=O)N4CCCC4)O3)nn2)c1 (single isomer, unassigned)
inactive: all assays above

C[C@H](C[C@@H]1CC[C@H]([C@@H](C)C(=O)N2CCN(CC3CCCO3)CC2)O1)n1cc(C#CCOc2ccc(C(F)(F)F)cc2)nn1 (some centres not stated)
inactive: all assays above

Cc1cccc(NC(=O)NCC#Cc2cn([C@H](C)CC3CCC([C@@H](C)C(=O)N(C)Cc4ccccc4)O3)nn2)c1 (single isomer, unassigned)
inactive: all assays above

CCCNC(=O)NCC#Cc1cn([C@H](C)CC2CCC([C@@H](C)C(=O)N(CC)CC)O2)nn1 (single isomer, unassigned)
inactive: all assays above

CCCNC(=O)NCC#Cc1cn([C@H](C)CC2CCC([C@@H](C)C(=O)N(C)Cc3ccccc3)O2)nn1 (single isomer, unassigned)
inactive: all assays above

C[C@H](C[C@@H]1CC[C@H]([C@@H](C)C(=O)N2CCCC2)O1)n1cc(C#Cc2ccc(Oc3ccccc3)cc2)nn1
inactive: all assays above

Cc1cccc(NC(=O)OCC#Cc2cn([C@H](C)CC3CCC([C@@H](C)C(=O)N4CCCC4)O3)nn2)c1 (single isomer, unassigned)
inactive: all assays above

C[C@H](C[C@H]1CC[C@H]([C@@H](C)C(=O)N2CCCC2)O1)n1cc(C#CCN(C)C)nn1
inactive: all assays above

C[C@H](C[C@@H]1CC[C@H]([C@@H](C)C(=O)N2CCCC2)O1)n1cc(C#CCOc2cccc(-c3ccccc3)c2)nn1
inactive: all assays above

C[C@H](CC1CCC([C@@H](C)C(=O)N2CCN(CC3CCCO3)CC2)O1)n1cc(C#CCCCC#N)nn1 (single isomer, unassigned)
inactive: all assays above

CC(C)CC#Cc1cn([C@H](C)C[C@@H]2CC[C@H]([C@@H](C)C(=O)N3CCN(CC4CCCO4)CC3)O2)nn1 (some centres not stated)
inactive: all assays above

CCOC(=O)C#Cc1cn([C@H](C)CC2CCC([C@@H](C)C(=O)NC(C)C)O2)nn1 (single isomer, unassigned)
inactive: all assays above

CCN(CC)C(=O)[C@H](C)[C@H]1CC[C@@H](C[C@@H](C)n2cc(C#Cc3ccccc3[N+](=O)[O-])nn2)O1
inactive: all assays above

C[C@H](CC1CCC([C@@H](C)C(=O)N2CCCC2)O1)n1cc(C#CCCCC#N)nn1 (single isomer, unassigned)
inactive: all assays above

CCN(CC)C(=O)[C@H](C)[C@H]1CC[C@@H](C[C@@H](C)n2cc(C#Cc3ccc(Oc4ccccc4)cc3)nn2)O1
inactive: all assays above

C[C@H](C[C@@H]1CC[C@H]([C@@H](C)C(=O)N2CCCC2)O1)n1cc(C#CCN2CCN(c3ccccc3)CC2)nn1
inactive: all assays above
